The values below come from paper PMC3143825 (Bioorganic & medicinal chemistry, 2011).

The subject of experiment [1] is c-Kit and IGF-IR in MDA-MB-468 cells. It is filed as cell-based. The note with it: 5 μM, 24 h. The gist of the method: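 MDA-MB-468 breast cancer cells kept in DME/F12 with 10% FBS, 1% L-glutamine and 1% penicillin/streptomycin at 37°C under 5% CO₂. Grown to 60–70% confluence, then exposed to test compound for 24 h. Lysed in 50 mM Tris pH 7.4, 150 mM NaCl, 1% NP-40. 10–50 μg protein run on SDS-PAGE and blotted to nitrocellulose. Probed with anti-IGF-IR (1:1000) and anti-c-Kit (1:200), then HRP secondary (1:3000), with ECL detection.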

Experiment [2] deals with Hsp90 from SKBr3 cellular extracts. In words: Fluorescence polarization. As to conditions: for IC50: read-out: IC50, binding affinity for Hsp90, Hsp90 from SKBr3 cellular extracts, displacement of GM-cy3B (6 nM), 4°C, 24 h. It is filed as binding.
Experiment [3] has as its target Cell surface Hsp90 in MV4-11 leukemia cells (Homo sapiens, UniProt P07900). In words: Flow cytometry detection of cell surface Hsp90. It is filed as cell-based. As to conditions: MV4-11 cells, 2 h at 37°C, SA-PE staining; D-biotin as control.

For the compound `CC(C)NCCCn1c(Sc2cc3c(cc2I)OCO3)nc2c(N)ncnc21` [PU-H71, reference compound], the “steady-state levels of c-Kit and IGF-IR” value in experiment [1] is given as “reduction in the steady-state levels”. For the same compound, the IC50 in experiment [2] was 22.4 nM.
`CC1(C)CC(=O)c2c(C(F)(F)F)nn(-c3ccc(C(N)=O)c(N[C@H]4CC[C@H](N)CC4)c3)c2C1` [Compound 18, 2-(trans-4-Aminocyclohexylamino)-4-(6,6-dimethyl-4-oxo-3-(trifluoromethyl)-4,5,6,7-tetrahydro-1H-indazol-1-yl)benzamide]: the “fold loss in potency as compared to SNX-2112” value in experiment [2] (FP assay, SKBr3 extract) was roughly 14 fold. For the same compound, the IC50 in experiment [2] amounted to 210 nM.
With `Nc1ncnc2c1nc(Sc1cc3c(cc1I)OCO3)n2CCCNCCOCCOCCOCCNC(=O)CCCC[C@@H]1SC[C@@H]2NC(=O)N[C@@H]21` [Compound 7], the “detection of cell surface Hsp90” value in experiment [3] is on record as “can detect Hsp90 expression on the surface of leukemia cells”. For the same compound, in experiment [2], the IC50 came out at 67.1 nM.
For the compound `CCNC(=O)c1noc(-c2cc(C(C)C)c(O)cc2O)c1-c1ccc(CNCCCCCCN)cc1` [Compound 10, 4-(4-((6-Aminohexylamino)methyl)phenyl)-5-(2,4-dihydroxy-5-isopropylphenyl)-N-ethylisoxazole-3-carboxamide], the IC50 in experiment [2] is 7 nM.
Turning to `CC1(C)CC(=O)c2c(C(F)(F)F)nn(-c3ccc(C(N)=O)c(N[C@H]4CC[C@H](NC(=O)CCCCCN)CC4)c3)c2C1` [Compound 20, 2-(trans-4-(6-Aminohexanamido)cyclohexylamino)-4-(6,6-dimethyl-4-oxo-3-(trifluoromethyl)-4,5,6,7-tetrahydro-1H-indazol-1-yl)benzamide], the concentration for half-maximal inhibition (IC50) in experiment [2] was 24.7 nM.
With `CCNC(=O)c1noc(-c2cc(C(C)C)c(O)cc2O)c1-c1ccc(CN2CCOCC2)cc1` [NVP-AUY922, reference compound], in experiment [2], the IC50 amounted to 4.1 nM.
